Screens (PubChem)
PostGolgi ctrl: growth inhibition of yeast control strain, primary screen, counter-screen for post-Golgi transport modulator project; efflux-deficient yeast background strain, growth absorbance A615, 16 h; inhibition, % at 10 µM; actives 5% (n = 98,000)
E coli WT exp: growth inhibitors of wild-type E. coli, primary screen, strain BW25113, expanded library, OD600; OD600 absorbance; actives 0.15% (n = 98,000); AID 710, 2007; growth inhibition, % at 100 µM;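 active = growth inhibition above about 50% at one test dose, limit read from the data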;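 also: growth measured after 20 h incubation at 37 °C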
tolC growth inh: growth inhibitors of E. coli tolC mutant, primary screen, strain BW25113 ΔtolC::kan, 384-well | AID 573, 2007 | OD615 | growth inhibition, % at 10 µM (by protocol) | actives 2.2% (n = 65,000);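 active = growth inhibition at or above a cutoff equal to the mean over every tested compound plus 3 SD, cut at about 60% in these data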;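 also: growth measured after 20 h incubation at 37 °C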
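System: E. coli ΔtolC::kan strain BW25113; Buffer or medium: LB broth supplemented with 50 µg/mL kanamycin; Compound: 10 µM final, single dose; Incubation: bacterial growth with compound for 20 h at 37 °C; Signal: A615 absorbance measurement; Evaluation: growth inhibition in percent.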
PostGolgi yeast: phenotypic screen on post-Golgi transport, primary screen | post-Golgi transport phenotypic cell assay | inhibition, % at 10 µM | actives 0.9% (n = 98,000) | AID 739, 2007;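 also: yeast cells grown in 1536-well plates; yeast grown about 18 h at 30C before absorbance read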
Large screens that a line does not name were inactive. Hits are enriched below; roughly 6.3% of the tested compounds scored in any of these assays. Rule as the data show it, unless noted: active = inhibition above about 30%; inactive = the rest.

CCN(CC)S(=O)(=O)c1cccc(C(=O)N[C@H](C(=O)NCc2ccc(Cl)cc2)C(C)C)c1	none (no result: tolC growth inh)
CSc1nc2ncc3c(n2n1)CC1c2ccccc2CCN1C3=O (stereo unspecified)	PostGolgi ctrl 32 (no result: tolC growth inh)
Nc1c2c(nc3ccn(Cc4ccccc4)c(=O)c13)CCC2	PostGolgi ctrl 44
COc1ccc(C(c2nnnn2Cc2ccc(F)cc2)N2CCN(c3ccccc3)CC2)cc1 (stereo unspecified)	PostGolgi ctrl 37
N/C(=N\OC(=O)CCCCCN1C(=O)c2ccccc2C1=O)c1ccccc1	none (no result: tolC growth inh)
COc1ccc(C(=O)/C(=C/c2cccs2)c2nc3ccccc3o2)cc1	PostGolgi ctrl 38 (no result: tolC growth inh)
COc1ccc(N=C2S/C(=C\c3ccc(N4CCOCC4)o3)C(=O)N2CCc2c[nH]c3ccccc23)cc1	PostGolgi ctrl 32 (no result: tolC growth inh)
CCCCCCn1c(N2CCC(C)CC2)nc2c1c(=O)[nH]c(=O)n2C	PostGolgi ctrl 34
COc1cccc(OCCCCCCN2CCOCC2)c1	PostGolgi yeast 45 (no result: tolC growth inh)
Cc1noc2ncnc(Oc3ccc(F)cc3)c12	none (no result: tolC growth inh)
CCn1c(N2CCN(S(=O)(=O)c3ccccc3C(F)(F)F)CC2)nc2ccccc21	none
Cc1cccc(NC(=O)N(Cc2nc3ccccc3c(=O)[nH]2)C2CCCC2)c1	none
CCOC(=O)N1CCN(C(=O)CS(=O)(=O)c2cn(Cc3cccc(F)c3)c3ccccc23)CC1	none
CC(=O)N=c1sc2ccccc2n1C	none
COC(=O)NCCOC(=O)N(O)c1ccc(Br)cc1	none
CCCCNS(=O)(=O)c1ccc2nc(SCC(=O)c3ccc(C#N)cc3)[nH]c2c1	none
Cc1oc2c(CN(C)C)c(O)ccc2c(=O)c1-c1ccc2ccccc2n1	PostGolgi ctrl 35
CCOc1cccc(OCCCCN2CCOCC2)c1	none
CCOC(=O)c1c(C=O)c(C)n(Cc2ccc(Cl)cc2)c1C	PostGolgi ctrl 42 (no result: tolC growth inh)
COc1ccccc1-c1nnc2sc(COc3ccc(Cl)cc3Cl)nn12	PostGolgi ctrl 41
CC1CCN(C(=O)CSc2nc3ccccc3c(=O)n2Cc2ccc3c(c2)OCO3)CC1	PostGolgi ctrl 43 (no result: tolC growth inh)
O=C(NCSc1ccnc(SCNC(=O)c2ccc(F)cc2)n1)c1ccc(F)cc1	none (no result: tolC growth inh)
CCC(CC)c1nnc(NC(=O)c2c(-c3ccccc3)noc2C)s1	tolC growth inh 79
COC(=O)c1ccccc1NC(=O)c1ccc(COc2ccccc2)o1	PostGolgi ctrl 36
O=c1[nH]nc(Cc2ccc(Cl)cc2Cl)c2ccccc12	PostGolgi ctrl 46.9 (no result: tolC growth inh)
COc1ccc(OC)c(-c2cc(C(=O)Nc3c(C)nn(Cc4ccc(Cl)cc4)c3C)no2)c1	PostGolgi ctrl 33
Cc1ccc(-c2nc3ccccc3s2)cc1S(=O)(=O)N1CCOCC1	PostGolgi ctrl 34 (no result: tolC growth inh)
CCc1ccc(/C=C2\SC(=S)N(CCCC(=O)Nc3ccccn3)C2=O)cc1	none (no result: tolC growth inh)
CCOc1cc(/C=C\[N+](=O)[O-])ccc1OCC(=O)Nc1ccccc1C	PostGolgi yeast 39 (no result: tolC growth inh)
Cc1nc(-c2ccccc2)sc1-c1nc(-c2ccncc2)ncc1S(=O)(=O)c1ccccc1	none (no result: tolC growth inh)
C=CCn1c(C)cc(C(=O)CSc2nc3ccccc3c(=O)[nH]2)c1C	PostGolgi ctrl 89
CCCCn1nc(NC(=O)c2cccs2)c2cc3cc(OC)ccc3nc21	tolC growth inh 63.4
CC(C)(C)S(=O)(=O)c1cnc2c(-c3ccc(Cl)cc3)cnn2c1N	PostGolgi ctrl 34.0 (no result: tolC growth inh)
CCCC(=O)CN1C(=O)C2(OCCO2)c2ccccc21	none
c1cncc(-c2nnc3sc(C4CCCCC4)nn23)c1	none
CCn1c(Cn2nnc(-c3ccccc3)n2)nnc1SCc1ccc(Cl)c(Cl)c1	PostGolgi ctrl 45.6, tolC growth inh 73.3
O=C(CCCOc1ccc(Cl)cc1Cl)N1CCCc2ccccc21	PostGolgi ctrl 48 (no result: tolC growth inh)
CCC1/C(=N\O)CC(c2ccco2)NC1c1ccco1 (stereo unspecified)	none (no result: tolC growth inh)
COc1ccccc1OCc1ccc(C(=O)n2nc(C)c(Cl)c2C)o1	PostGolgi ctrl 33
Cc1nnc(-c2cccc(Br)c2)c2cn(-c3ccccc3Cl)nc12	PostGolgi yeast 102 (no result: tolC growth inh)
CCCCCCCCSc1nnc(CSc2nc3nc(C)cc(C)n3n2)o1	none (no result: tolC growth inh)
CC(C)NC(=O)c1noc2cc([N+](=O)[O-])ccc12	none (no result: tolC growth inh)
O=C1c2[nH]nc(-c3ccccc3O)c2C(c2cccc(Cl)c2)N1Cc1ccco1 (stereo unspecified)	tolC growth inh 100.0
O=C(C1c2ccccc2C(=O)N2CCc3ccccc3C12)N1CCN(Cc2ccccc2)CC1 (stereo unspecified)	none (no result: tolC growth inh)
COC1(OC)N=C(NC(=O)Nc2ccccc2)C2(C#N)C(c3ccccc3)C12C#N (stereo unspecified)	none
CCN(CC)CCOc1nnc(-c2ccc(C)cc2)c2ccccc12	none (no result: tolC growth inh)
COC(=O)c1ccccc1NC(=O)/C=C/c1cc(OC)c(OC)c(OC)c1	none (no result: tolC growth inh)
COc1ccc(/C=N/n2cncn2)cc1COc1ccc(NC(C)=O)cc1	none
CCOc1ccccc1C1CC(=O)Nc2cc3c(cc21)OCCO3 (stereo unspecified)	none
Cc1cc(C(=O)OC(C)C(=O)Nc2nc(-c3ccccc3)cs2)c(C)o1 (stereo unspecified)	PostGolgi ctrl 37 (no result: tolC growth inh)
O=c1c2cccnc2[nH]c(=S)n1CCCN1CCN(c2ccc(F)cc2)CC1	PostGolgi ctrl 42
COCCN(Cc1cc2cccc(C)c2n2nnnc12)C(=O)C(F)(F)F	none
COc1cc(OC)cc(-c2cc3nc(C)c(CCC(=O)NC(C)CCc4ccco4)c(C)n3n2)c1 (stereo unspecified)	none
C=CCSc1nnc(NC(=O)c2nc(SCC)ncc2Cl)s1	PostGolgi ctrl 33 (no result: tolC growth inh)
Cc1ccc(-c2cc(C(=O)N/N=C\c3cnn(C)c3C)c3ccccc3n2)cc1C	none (no result: tolC growth inh)
COc1ccc2c(c1)c1nnc(SC)nc1n2C	PostGolgi ctrl 87, PostGolgi yeast 58
CC1CC(C)CN(CC(C)(C)NS(=O)(=O)c2ccc(Cl)cc2)C1 (stereo unspecified)	PostGolgi yeast 60 (no result: tolC growth inh)
Cc1ccc(N(C)C(=O)N2CCN(S(=O)(=O)c3ccc(C)cc3)CC2)cc1	none
c1ccc(-c2nnc(N3CCOCC3)nc2-c2ccccc2)cc1	PostGolgi ctrl 54
Cc1cc(C)n(CC(O)Cn2c3ccccc3c3ccccc32)n1 (stereo unspecified)	none (no result: tolC growth inh)
CCCc1ccc(-c2cc(C(=O)N/N=C/c3ccc([N+](=O)[O-])o3)c3ccccc3n2)cc1	PostGolgi ctrl 32 (no result: tolC growth inh)
COc1ccc(S(=O)(=O)n2nc(-c3ccc(Cl)cc3)cc2N)cc1OC	PostGolgi ctrl 31 (no result: tolC growth inh)
COc1ccc(Cl)cc1NC(=O)NC1CCCCC1	none (no result: tolC growth inh)
Cc1ccc2c(c1)NC(=O)C(CC(=O)NCCCN1CCN(c3cc(Cl)ccc3C)CC1)O2 (stereo unspecified)	tolC growth inh 71.2
Cc1cc(C)c2c(-n3cccc3)c(C(=O)NNS(=O)(=O)c3ccc(Br)cc3)sc2n1	none (no result: tolC growth inh)
CC1=C(C(=O)OCC(C)C)C23C(=O)c4ccccc4C2(O1)OC(N)=C3C#N (stereo unspecified)	none
